Experimental findings from PubChem BioAssay are described below.

Assay [1] is described as follows: OD615 S. cerevisiae growth inhibition, permissive medium, pilot counter-assay, permissive growth control for S. cerevisiae lifespan shortening project (AID 705;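 active = growth inhibition above 25% in both replicates, a cutoff set 3 SD above the mean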). To be noted: OD615, 24 h, at 10 µM, active compounds read high. Put shortly: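 System: Engineered DeaD yeast | Buffer or medium: SC raffinose/galactose permissive medium | Doses: 10 µM single dose, 0.25% DMSO | Times: 24 h exposure, 30 °C | Measured by: OD615 turbidity read | Read-out: Yeast growth inhibition indicated by reduced 24 h OD615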

The nature of assay [2]: Restrictive medium S. cerevisiae growth inhibition, OD615, pilot screen of yeast lifespan reduction project, restrictive growth control (AID 706;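 active = growth inhibition above a set limit, 3 SD over mean compound inhibition, in both replicates, cut at about 43% in these data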;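 also: modified DeaD lifespan yeast strain shifted to restrictive glucose medium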). To be noted: OD615, 48 h, at 10 µM, active compounds read high. Put shortly: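 Assay system: engineered S. cerevisiae DeaD strain; Buffer or medium: CSMM-D glucose medium; Dosing: 10 µM compound, 0.25% DMSO; Times: cell pre-growth 4 h, compound exposure 48 h, 30 °C; Detection: absorbance (optical density) measured at 615 nm.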

Assay [3] in a line: viability gain of MRP-1-high H69AR cells under doxorubicin, pilot screen, MRP-1 activator project, CellTiter-Glo, duplicate (AID 807;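 active = viability increase at or above a cutoff of the median across tested compounds plus 3 SD, cut at about 8.5% in these data, passing the limit was not always enough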;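 also: compound pretreatment 18-22 h then 72 h combined with doxorubicin; 0% = doxorubicin alone and 100% = vehicle without doxorubicin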). To be noted: H69AR viability with doxorubicin, CellTiter-Glo luminescence; at 10 µM; active compounds read high.
A short description of assay [4]: growth suppression of beta-catenin knockout HCT116, pilot screen, human colon tumor cells (AID 823;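 active = cell viability at or below a set limit in both duplicate runs, the limit being the all-compound median minus 4 SD, cut at about 23% in these data, passing the limit was not always enough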;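 also: 0% = wells killed by 20 µM Hyamine and 100% = untreated DMSO cell wells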). To be noted: CellTiter-Glo, 60 h, at 10 µM, active compounds read low.
Assay [5] in a line: growth suppression of PTEN-deleted HCT116, pilot screen, cell-based, HCT116 clonal line, CellTiter-Glo (AID 824;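 active = viability at or below 27.92% in each of two runs, the all-compound median minus 4 SD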;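 also: 0% = 20 µM Hyamine control and 100% = vehicle cell control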). To be noted: 60 h, at 10 µM, active compounds read low.
Assay [6] in a line: inhibitors of the yeast RAM network, pilot screen, dse1pr::URA3 reporter, 5-FOA selection (AID 869).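 Also: 0% = DMSO wells with no growth and 100% = 10 µM 1-NA-PP1 with full growth; RAM network block rescues cells from 5-FOA so hits raise OD615 growth.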 To be noted: S. cerevisiae dse1pr::URA3 5-FOA growth, OD615, 2 d; at 10 µM; active compounds read high; strain carries analog-sensitive mutant Cbk1 kinase.
Assay [7] in a line: RAM signaling pathway blockade in yeast – S. cerevisiae, Pdr1DBD-CYC8 efflux-inhibited sensitized strain, primary screen (AID 1298;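 active = RAM network inhibition above 8.4% in each of two replicates, 3 SD over the compound average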;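 also: 0% = DMSO untreated cells without growth and 100% = 10 µM 1-NA-PP1 full growth; higher means more yeast growth rescued from 5-FOA killing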). To be noted: S. cerevisiae cbk1-as DSE1-URA3 strain, 5-FOA growth OD615, 2 d; at 50 µM; active compounds read high.

Molecules are shown by their SMILES. Unmarked numbers belong to inactive results. Inconclusive results are not listed. Calls of active or inactive are those of the source.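 The calls were made as follows, unless noted: active = inhibition over a set limit, the all-compound mean plus 3 SD, in both replicate runs; inconclusive = over that limit in just one replicate run; inactive = at or under that limit in both runs.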

With `COC(=O)C1CCCN1C(C(=O)NC1CCCCC1)c1ccc(Cl)cc1` (stereo not drawn), the values for the growth inhibition in assay [1] and in assay [2] were -15.1% and -2.47%, respectively. For the same compound, in assay [3], the viability increase is 1.72%. Besides, the viability was 82.7% in assay [4] and 74.9% in assay [5]. The inhibition in assay [6] was 0.02%. Moreover, in assay [7], the RAM network inhibition was 2.27%.

For `COCCNS(=O)(=O)c1cccc2cccnc12`, the growth inhibition in assay [1] is -1.37%; in assay [2], 12.8%. Also, the viability increase in assay [3] is -1.69%. The results for the viability in assay [4] and in assay [5] were 97.8% and 92.2%, respectively. Moreover, the inhibition in assay [6] is 2.52%. Further, in assay [7], the RAM network inhibition is 2.27%.

Turning to `O=C(O)CN1C(=O)COc2cc(S(=O)(=O)N3CCCC3)ccc21`, the growth inhibition in assay [1] was 4.97%; in assay [2], -0.475%. Moreover, in assay [3], the viability increase was 0.05%. The viability in assay [4] was 94.8%; in assay [5], 102%. Further, the inhibition in assay [6] is 0%. Moreover, the RAM network inhibition in assay [7] is 2.14%.

Take `O=C(NCCOC(=O)c1ccc(S(=O)(=O)N2CCOCC2)cc1)c1cccnc1`: the results for the growth inhibition in assay [1] and in assay [2] were -19.9% and -9.85%, respectively. Also, the viability increase in assay [3] was -0.91%. Further, the viability was 89.8% in assay [4] and 91.7% in assay [5]. For the same compound, in assay [6], the inhibition is 2.44%. In addition, the RAM network inhibition in assay [7] was 2.11%.

For the compound `COc1cc(C2NC(=O)N(C)C3=C2C(=O)CCC3)cc(OC)c1OC` (stereo not drawn), the growth inhibition in assay [1] is -3.03%; in assay [2], -17.1%. In assay [3], the viability increase was -0.05%. The viability in assay [4] is 104%; in assay [5] it was 99%. In addition, the inhibition in assay [6] is 2.73%. The RAM network inhibition in assay [7] was 4.71%.

In the case of `Cc1ccc(-c2nn(CC(=O)O)c(=O)c3ccccc23)cc1`, the growth inhibition is -19.3% in assay [1] and -13.9% in assay [2]. Also, in assay [3], the viability increase is 1.3%. Moreover, the viability in assay [4] was 104%; in assay [5], 96.2%. The inhibition in assay [6] is 2.12%. Besides, in assay [7], the RAM network inhibition was 1.1%.

For the compound `Cc1noc(C)c1S(=O)(=O)N(CC(=O)Nc1ccc2c(c1)OCO2)c1ccc(C(C)C)cc1`, the growth inhibition is -5.59% in assay [1] and -3.17% in assay [2]. In assay [3], the viability increase was -3.69%. The viability in assay [4] is 96.4%; in assay [5] it was 93.5%. Also, in assay [6], the inhibition was 2.64%. The RAM network inhibition in assay [7] was -0.06%.

With `COc1ccccc1NC(=O)CSc1nc2ncccc2[nH]1`, the values for the growth inhibition in assay [1] and in assay [2] were -4.5% and 17.8%, respectively. In addition, the viability increase in assay [3] was -1.01%. Besides, the viability in assay [4] is 101%; in assay [5] it was 98.2%. Also, the inhibition in assay [6] is 0.975%. For the same compound, the RAM network inhibition in assay [7] was 3.83%.

Regarding `COC(=O)C1=C(C)NC(=O)CC1c1cccc(Cl)c1Cl` (stereo not drawn), the results for the growth inhibition in assay [1] and in assay [2] were -13.4% and -7.53%, respectively. The viability increase in assay [3] was -1.92%. For the same compound, the viability in assay [4] is 103%; in assay [5], 98%. Besides, the inhibition in assay [6] is 2.15%. The RAM network inhibition in assay [7] is 1.05%.

For `CCOC(=O)N1CCN(C(c2ccc(C)cc2)c2sc3nc(C)nn3c2O)CC1` (stereo not drawn), the growth inhibition in assay [1] is 2.26%; in assay [2], 4.33%. In addition, the viability increase in assay [3] was -0.59%. For the same compound, the values for the viability in assay [4] and in assay [5] were 108% and 102%, respectively. In addition, the inhibition in assay [6] is 0.185%. In assay [7], the RAM network inhibition was 0.28%.

`CCOC(=O)Cn1c(=O)oc2cc(S(=O)(=O)N(C)Cc3ccco3)ccc21`: the growth inhibition was -13.2% in assay [1] and -14% in assay [2]. The viability increase in assay [3] is -4.08%. Further, the values for the viability in assay [4] and in assay [5] were 99.9% and 94.1%, respectively. For the same compound, the inhibition in assay [6] is 3.37%. Also, in assay [7], the RAM network inhibition is 4.56%.

As for `CCc1cccc(OCC(=O)Nc2ccc(S(=O)(=O)Nc3onc(C)c3C)cc2)c1`, the growth inhibition is -13.4% in assay [1] and 8.17% in assay [2]. Besides, the viability increase in assay [3] was -1.89%. In addition, the viability in assay [4] was 98.7%; in assay [5] it was 97%. Besides, the inhibition in assay [6] was -0.085%. Also, the RAM network inhibition in assay [7] was 1.89%.

Regarding `NC(=O)c1cc(N2C(=O)C3CC=CCC3C2=O)ccc1N1CCCCC1` (stereo not drawn), the results for the growth inhibition in assay [1] and in assay [2] were -21.2% and -3.95%, respectively. In addition, in assay [3], the viability increase is 0.16%. For the same compound, the viability was 93.1% in assay [4] and 92.4% in assay [5]. Moreover, in assay [6], the inhibition is 1.98%. The RAM network inhibition in assay [7] is 4.2%.

`CSc1nnc(Cn2c(=O)sc3ccccc32)n1-c1ccccc1`: the growth inhibition in assay [1] was -2.55%; in assay [2] it was 3.38%. In addition, the viability increase in assay [3] was -0.84%. Besides, the viability in assay [4] is 104%; in assay [5], 102%. Also, in assay [6], the inhibition was 2.03%. The RAM network inhibition in assay [7] is 2.08%.

Consider `COC(=O)c1cn(NC(=O)c2ccc3c(c2)OCO3)c(=O)c2ccccc12`, for which the growth inhibition was -4.02% in assay [1] and -1.45% in assay [2]. In addition, in assay [3], the viability increase was -2.75%. The viability in assay [4] was 96.3%; in assay [5] it was 97.3%. Moreover, in assay [6], the inhibition was 1.44%. For the same compound, in assay [7], the RAM network inhibition is 6.69%.

Take `O=C(NC1CCCCCCC1)c1c(O)c2ccccc2[nH]c1=O`: the growth inhibition in assay [1] was -3.12%; in assay [2] it was 8.01%. The viability increase in assay [3] is -4.23%. Moreover, the figures for the viability in assay [4] and in assay [5] were 91.6% and 92.5%, respectively. In assay [6], the inhibition is 2.4%. Moreover, in assay [7], the RAM network inhibition is -0.37%.

As for `Cc1cccc(C2N(c3ccc(F)cc3)C(=O)C3CCCN32)c1` (stereo not drawn), the results for the growth inhibition in assay [1] and in assay [2] were -1.45% and -4.47%, respectively. For the same compound, the viability increase in assay [3] is 0.04%. The viability in assay [4] was 98.4%; in assay [5], 94.8%. Moreover, the inhibition in assay [6] was 0.71%. For the same compound, in assay [7], the RAM network inhibition is 3.46%.

Regarding `CCOc1cccc(=O)c2c(C)n(CC3CCCO3)c(C)c12` (stereo not drawn), the figures for the growth inhibition in assay [1] and in assay [2] were -3.19% and -1.17%, respectively. The viability increase in assay [3] was -2.8%. Also, the values for the viability in assay [4] and in assay [5] were 92.5% and 90.4%, respectively. Moreover, the inhibition in assay [6] is 0.73%. Moreover, the RAM network inhibition in assay [7] is -1.39%.

Take `CCOc1ccc2[nH]c(C)c(CN(C)C)c(=O)c2c1`: the growth inhibition in assay [1] is 1.46%; in assay [2], 9.84%. For the same compound, the viability increase in assay [3] was -1.41%. Moreover, the viability was 99.4% in assay [4] and 95.1% in assay [5]. Further, the inhibition in assay [6] was -0.27%. For the same compound, in assay [7], the RAM network inhibition is 4.03%.

Take `Cc1nnc(NC(=O)CSc2nnc(Cc3cccn3C)n2-c2ccccc2)s1`: the growth inhibition is 10.8% in assay [1] and 46.5% (active) in assay [2]. Also, the viability increase in assay [3] is 0.97%. Further, the values for the viability in assay [4] and in assay [5] were 95% and 95.3%, respectively. Moreover, the inhibition in assay [6] was 1.31%. The RAM network inhibition in assay [7] is 4.48%.

As to `Cc1cc2cc(CNS(=O)(=O)c3ccccc3)ccc2n1C`, the growth inhibition in assay [1] was -4.47%; in assay [2] it was 3.34%. The viability increase in assay [3] is -1.48%. Moreover, the viability in assay [4] is 85.2%; in assay [5], 86.2%. The inhibition in assay [6] was 0.71%. In addition, the RAM network inhibition in assay [7] is 2.49%.

For `c1ccc2c(c1)CCN(c1nc3ccccc3n3cnnc13)C2`, the growth inhibition in assay [1] was -1.93%; in assay [2], 10.2%. Moreover, the viability increase in assay [3] was -8.63%. The viability is 65.1% in assay [4] and 68.9% in assay [5]. Further, the inhibition in assay [6] was 0.5%. Further, the RAM network inhibition in assay [7] is -0.31%.

With `CC(C)c1ccc(NC(=O)C(c2ccccc2)N2CCOCC2)cc1` (stereo not drawn), the growth inhibition in assay [1] was -0.695%; in assay [2] it was 0.125%. Further, in assay [3], the viability increase is 1.44%. In addition, the viability is 91.3% in assay [4] and 83.6% in assay [5]. Further, the inhibition in assay [6] was 0.515%. Further, in assay [7], the RAM network inhibition is 0.47%.

Turning to `Cc1onc(-c2ccccc2)c1C(=O)Nc1sc2c(c1C#N)CCC2`, the growth inhibition in assay [1] was 3.88%; in assay [2], 4.25%. Further, the viability increase in assay [3] is -4.93%. Moreover, the viability in assay [4] is 59.7%; in assay [5], 54.3%. In addition, the inhibition in assay [6] is 1.58%. For the same compound, the RAM network inhibition in assay [7] was 0.09%.
